Measured values published in ChEMBL document CHEMBL3763086, “Salicylanilide N-monosubstituted carbamates: Synthesis and in vitro antimicrobial activity” (2016).
Values after ≈ are worked out from the molar mass of the structure shown.

How the values were obtained:
Format in all cases: functional
Klebsiella pneumoniae [1] = experiment: Antibacterial activity against Klebsiella pneumoniae D 11750/08 after 24 hrs by microbroth dilution method; details: D 11750/08, 24 h
How it was run: (§1)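 Microbroth dilution modified per M07-A07 in Mueller-Hinton broth, pH 7.4 (±0.2). Inoculum in sterile water adjusted to 0.5 McFarland. MIC taken as growth reduction of at least 90% (IC90) versus control, read visually and at 540 nm after 24 and 48 h incubation in the dark.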

Pichia kudriavzevii [2] = experiment: Antifungal activity against Candida krusei E28 after 24 hrs by microbroth dilution method; details: E28, 24 h
Candida tropicalis [3] = experiment: Antifungal activity against Candida tropicalis 156 after 24 hrs by microbroth dilution method; details: Candida tropicalis, 156, 24 h
Lichtheimia corymbifera [4] = experiment: Antifungal activity against Absidia corymbifera 272 after 48 hrs by microbroth dilution method; details: Lichtheimia corymbifera, 272, 48 h
Candida albicans [5] = experiment: Antifungal activity against Candida albicans ATCC 44859 after 24 hrs by microbroth dilution method; details: ATCC 44859, 24 h
Enterococcus sp. [6] = experiment: Antibacterial activity against Enterococcus sp. J 14365/08 after 24 hrs by microbroth dilution method; details: J 14365/08, 24 h; how it was run: as §1
Klebsiella pneumoniae [7] = experiment: Antibacterial activity against Klebsiella pneumoniae D 11750/08 after 48 hrs by microbroth dilution method; details: D 11750/08, 48 h; how it was run: as §1
Staphylococcus aureus [8] = experiment: Antibacterial activity against methicillin-resistant Staphylococcus aureus H 5996/08 after 48 hrs by microbroth dilution method; details: H 5996/08, 48 h
How it was run: (§2)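 Microdilution broth method modified after M07-A07 in Mueller-Hinton broth adjusted to pH 7.4 (±0.2). Inoculum prepared in sterile water to 0.5 McFarland (1.5 × 10^8 CFU/mL). MIC taken as growth reduction versus control (IC95 per table header), read visually and spectrophotometrically at 540 nm after 24 and 48 h incubation in the dark.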

Nakaseomyces glabratus [9] = experiment: Antifungal activity against Candida glabrata 20/I after 24 hrs by microbroth dilution method
Candida tropicalis [10] = experiment: Antifungal activity against Candida tropicalis 156 after 48 hrs by microbroth dilution method; details: Candida tropicalis, 156, 48 h
Klebsiella pneumoniae [11] = experiment: Antibacterial activity against ESBL-positive Klebsiella pneumoniae J 14368/08 after 24 hrs by microbroth dilution method; details: J 14368/08, 24 h; how it was run: as §1
[12] = system: Staphylococcus epidermidis; experiment: Antibacterial activity against Staphylococcus epidermidis H 6966/08 after 24 hrs by microbroth dilution method; details: H 6966/08, 24 h; how it was run: as §1
[13] = system: Trichophyton mentagrophytes; experiment: Antifungal activity against Trichophyton mentagrophytes 445 after 120 hrs by microbroth dilution method; details: Trichophyton mentagrophytes, 445, 120 h
Escherichia coli [14] = experiment: Antibacterial activity against Escherichia coli CCM 4517 after 48 hrs by microbroth dilution method; details: CCM 4517, 48 h; how it was run: as §1
Enterococcus sp. [15] = experiment: Antibacterial activity against Enterococcus sp. J 14365/08 after 48 hrs by microbroth dilution method; details: J 14365/08, 48 h; how it was run: as §1
Trichosporon asahii [16] = experiment: Antifungal activity against Trichosporon asahii 1188 after 48 hrs by microbroth dilution method; details: Trichosporon asahii, 1188, 48 h
[17] = system: Trichophyton mentagrophytes; experiment: Antifungal activity against Trichophyton mentagrophytes 445 after 72 hrs by microbroth dilution method; details: Trichophyton mentagrophytes, 445, 72 h
Pichia kudriavzevii [18] = experiment: Antifungal activity against Candida krusei E28 after 48 hrs by microbroth dilution method; details: E28, 48 h
Staphylococcus aureus [19] = experiment: Antibacterial activity against methicillin-resistant Staphylococcus aureus H 5996/08 after 24 hrs by microbroth dilution method; details: H 5996/08, 24 h; how it was run: as §2
Candida albicans [20] = experiment: Antifungal activity against Candida albicans ATCC 44859 after 48 hrs by microbroth dilution method; details: ATCC 44859, 48 h
Escherichia coli [21] = experiment: Antibacterial activity against Escherichia coli CCM 4517 after 24 hrs by microbroth dilution method; details: CCM 4517, 24 h; how it was run: as §1
Nakaseomyces glabratus [22] = experiment: Antifungal activity against Candida glabrata 20/I after 48 hrs by microbroth dilution method
[23] = system: Staphylococcus epidermidis; experiment: Antibacterial activity against Staphylococcus epidermidis H 6966/08 after 48 hrs by microbroth dilution method; details: H 6966/08, 48 h; how it was run: as §1
Klebsiella pneumoniae [24] = experiment: Antibacterial activity against ESBL-positive Klebsiella pneumoniae J 14368/08 after 48 hrs by microbroth dilution method; details: J 14368/08, 48 h; how it was run: as §1
Trichosporon asahii [25] = experiment: Antifungal activity against Trichosporon asahii 1188 after 24 hrs by microbroth dilution method; details: Trichosporon asahii, 1188, 24 h
Staphylococcus aureus [26] = experiment: Antibacterial activity against Staphylococcus aureus CCM 4516/08 after 24 hrs by microbroth dilution method; details: CCM 4516/08, 24 h; how it was run: as §1
Staphylococcus aureus [27] = experiment: Antibacterial activity against Staphylococcus aureus CCM 4516/08 after 48 hrs by microbroth dilution method; details: CCM 4516/08, 48 h; how it was run: as §2
Lichtheimia corymbifera [28] = experiment: Antifungal activity against Absidia corymbifera 272 after 24 hrs by microbroth dilution method; details: Lichtheimia corymbifera, 272, 24 h

| Structure (SMILES) | MIC (Klebsiella pneumoniae [1]) | MIC (Pichia kudriavzevii [2]) | MIC (Candida tropicalis [3]) | MIC (Lichtheimia corymbifera [4]) | MIC (Candida albicans [5]) | MIC (Enterococcus sp. [6]) | MIC (Klebsiella pneumoniae [7]) | MIC (Staphylococcus aureus [8]) | MIC (Nakaseomyces glabratus [9]) | MIC (Candida tropicalis [10]) | MIC (Klebsiella pneumoniae [11]) | MIC [12] | MIC [13] | MIC (Escherichia coli [14]) | MIC (Enterococcus sp. [15]) | MIC (Trichosporon asahii [16]) | MIC [17] | MIC (Pichia kudriavzevii [18]) | MIC (Staphylococcus aureus [19]) | MIC (Candida albicans [20]) | further results |
| --- | --- | --- | --- | --- | --- | --- | --- | --- | --- | --- | --- | --- | --- | --- | --- | --- | --- | --- | --- | --- | --- |
| O=C(NC1CCCCC1)Oc1ccccc1C(=O)Nc1ccccc1 | > 500 µM | > 500 µM | > 500 µM | > 500 µM | > 500 µM | 500 µM (≈ 169 µg/mL) | > 500 µM | 500 µM (≈ 169 µg/mL) | > 500 µM | > 500 µM | > 500 µM | 500 µM (≈ 169 µg/mL) | > 500 µM | > 500 µM | 500 µM (≈ 169 µg/mL) | > 500 µM | > 500 µM | > 500 µM | 500 µM (≈ 169 µg/mL) | > 500 µM | MIC (Escherichia coli [21]): > 500 µM; MIC (Nakaseomyces glabratus [22]): > 500 µM; MIC [23]: 500 µM (≈ 169 µg/mL); MIC (Klebsiella pneumoniae [24]): > 500 µM; MIC (Trichosporon asahii [25]): > 500 µM; MIC (Staphylococcus aureus [26]): 250 µM (≈ 84.6 µg/mL); MIC (Staphylococcus aureus [27]): 250 µM (≈ 84.6 µg/mL); MIC (Lichtheimia corymbifera [28]): > 500 µM |
| O=C(Nc1ccccc1)Oc1ccccc1C(=O)Nc1ccccc1 | > 500 µM | > 500 µM | > 500 µM | > 500 µM | > 500 µM | > 500 µM | > 500 µM | 500 µM (≈ 166 µg/mL) | > 500 µM | > 500 µM | > 500 µM | 500 µM (≈ 166 µg/mL) | 125 µM (≈ 41.5 µg/mL) | > 500 µM | > 500 µM | > 500 µM | 125 µM (≈ 41.5 µg/mL) | > 500 µM | 500 µM (≈ 166 µg/mL) | > 500 µM | MIC (Escherichia coli [21]): > 500 µM; MIC (Nakaseomyces glabratus [22]): > 500 µM; MIC [23]: 500 µM (≈ 166 µg/mL); MIC (Klebsiella pneumoniae [24]): > 500 µM; MIC (Trichosporon asahii [25]): > 500 µM; MIC (Staphylococcus aureus [26]): 500 µM (≈ 166 µg/mL); MIC (Staphylococcus aureus [27]): 500 µM (≈ 166 µg/mL); MIC (Lichtheimia corymbifera [28]): > 500 µM |
| O=C(NCc1ccccc1)Oc1ccccc1C(=O)Nc1ccccc1 | > 500 µM | 125 µM (≈ 43.3 µg/mL) | 125 µM (≈ 43.3 µg/mL) | > 500 µM | 125 µM (≈ 43.3 µg/mL) | > 500 µM | > 500 µM | 500 µM (≈ 173 µg/mL) | 250 µM (≈ 86.6 µg/mL) | 125 µM (≈ 43.3 µg/mL) | > 500 µM | 500 µM (≈ 173 µg/mL) | 15.6 µM (≈ 5.41 µg/mL) | > 500 µM | > 500 µM | 125 µM (≈ 43.3 µg/mL) | 15.6 µM (≈ 5.41 µg/mL) | 125 µM (≈ 43.3 µg/mL) | 500 µM (≈ 173 µg/mL) | 125 µM (≈ 43.3 µg/mL) | MIC (Escherichia coli [21]): > 500 µM; MIC (Nakaseomyces glabratus [22]): 250 µM (≈ 86.6 µg/mL); MIC [23]: 500 µM (≈ 173 µg/mL); MIC (Klebsiella pneumoniae [24]): > 500 µM; MIC (Trichosporon asahii [25]): 125 µM (≈ 43.3 µg/mL); MIC (Staphylococcus aureus [26]): 250 µM (≈ 86.6 µg/mL); MIC (Staphylococcus aureus [27]): 250 µM (≈ 86.6 µg/mL); MIC (Lichtheimia corymbifera [28]): > 500 µM |
| O=C(NCCc1ccccc1)Oc1ccccc1C(=O)Nc1ccccc1 | > 500 µM | 125 µM (≈ 45.1 µg/mL) | > 500 µM | > 500 µM | > 500 µM | > 500 µM | > 500 µM | 125 µM (≈ 45.1 µg/mL) | 250 µM (≈ 90.1 µg/mL) | > 500 µM | > 500 µM | 125 µM (≈ 45.1 µg/mL) | 62.5 µM (≈ 22.5 µg/mL) | > 500 µM | > 500 µM | > 500 µM | 62.5 µM (≈ 22.5 µg/mL) | 125 µM (≈ 45.1 µg/mL) | 125 µM (≈ 45.1 µg/mL) | > 500 µM | MIC (Escherichia coli [21]): > 500 µM; MIC (Nakaseomyces glabratus [22]): 250 µM (≈ 90.1 µg/mL); MIC [23]: 125 µM (≈ 45.1 µg/mL); MIC (Klebsiella pneumoniae [24]): > 500 µM; MIC (Trichosporon asahii [25]): > 500 µM; MIC (Staphylococcus aureus [26]): 125 µM (≈ 45.1 µg/mL); MIC (Staphylococcus aureus [27]): 125 µM (≈ 45.1 µg/mL); MIC (Lichtheimia corymbifera [28]): > 500 µM |
